Broadly, the IC50 is the midpoint of a concentration-inhibition curve. What is called GI50 is the concentration that inhibits growth by half.

Experiment [1] addresses T1, Mucosa-associated lymphoid tissue lymphoma translocation protein 1 (Homo sapiens, UniProt Q9UDY8).
T1 sequence (Q9UDY8 whole entry): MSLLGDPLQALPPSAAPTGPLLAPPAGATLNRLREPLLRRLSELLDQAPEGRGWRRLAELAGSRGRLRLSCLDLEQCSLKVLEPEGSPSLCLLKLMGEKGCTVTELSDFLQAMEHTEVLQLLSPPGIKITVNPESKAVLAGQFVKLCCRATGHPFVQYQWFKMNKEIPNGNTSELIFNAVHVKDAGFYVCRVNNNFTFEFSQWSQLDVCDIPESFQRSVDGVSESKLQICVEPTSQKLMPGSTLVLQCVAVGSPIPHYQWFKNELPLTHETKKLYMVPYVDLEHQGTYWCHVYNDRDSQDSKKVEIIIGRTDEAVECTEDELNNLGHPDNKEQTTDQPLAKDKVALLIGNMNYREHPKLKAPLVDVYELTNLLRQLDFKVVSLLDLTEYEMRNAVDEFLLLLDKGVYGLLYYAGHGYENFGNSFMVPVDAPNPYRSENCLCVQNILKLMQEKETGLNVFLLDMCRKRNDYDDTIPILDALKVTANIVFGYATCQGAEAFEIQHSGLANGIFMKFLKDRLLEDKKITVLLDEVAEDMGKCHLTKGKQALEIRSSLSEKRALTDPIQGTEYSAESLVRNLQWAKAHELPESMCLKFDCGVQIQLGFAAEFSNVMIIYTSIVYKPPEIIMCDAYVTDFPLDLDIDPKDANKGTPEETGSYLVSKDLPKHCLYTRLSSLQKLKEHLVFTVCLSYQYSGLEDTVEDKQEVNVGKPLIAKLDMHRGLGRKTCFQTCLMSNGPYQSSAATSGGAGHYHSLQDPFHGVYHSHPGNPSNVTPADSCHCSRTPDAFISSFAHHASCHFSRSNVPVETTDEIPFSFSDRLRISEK
Kind of experiment: Inhibition of full length recombinant wild type MALT1 (unknown origin) using Ac-LVSR-AMC as substrate by HTS assay.

Experiment [2] in a line: Antiproliferative activity against human HBL1 cells assessed as inhibition of cell growth incubated for 72 hrs by Celltiter-Glo luminescent assay. It is filed as functional. The procedure, abridged: (§1)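 Exponentially growing cells were seeded at 1 × 10⁴ per 100 μL. HBL-1 and TMD8 were kept in RPMI with 10% FBS, 2 mM glutamine and 10 mM HEPES; OCI-LY1 in Iscove's medium with 20% FBS; all at 37 °C and 5% CO2. Cells were exposed to DMSO or 2-fold serial dilutions from 100 μM for 72 h, in triplicate on one plate. CellTiter-Glo luminescence was read after 1 h. Growth inhibition was calculated against control, accounting for initial cell number, and GI50 was fitted.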
For orientation: ATP-based viability assays read luminescence as a measure of living cells.

Another experiment deals with OCI-Ly1. Kind of experiment: Antiproliferative activity against human OCI-Ly1 cells assessed as inhibition of cell growth incubated for 72 hrs by Celltiter-Glo luminescent assay. It counts as functional. The procedure, abridged: as §1
Experiment [3] concerns the target T1, Mucosa-associated lymphoid tissue lymphoma translocation protein 1. Kind of experiment: Inhibition of N-terminal his-tagged GCN4 leucine zipper fused human MALT1 […] expressed in Escherichia coli using Ac-LVSR-AMC as substrate by HTS assay.
Another experiment has as its system TMD8. Kind of experiment: Antiproliferative activity against human TMD8 cells assessed as inhibition of cell growth incubated for 72 hrs by Celltiter-Glo luminescent assay. It is filed as functional. The procedure, abridged:
as §1

In experiment [4] the target is T1, Mucosa-associated lymphoid tissue lymphoma translocation protein 1. Kind of experiment: Inhibition of MALT1 (329-824 residues) (unknown origin) using PT14 as substrate incubated for 60 mins by fluorescence based assay.
Experiment [5] shares this target. Kind of experiment: Inhibition of MALT1 (340 to 789 residues) (unknown origin) using Ac-LRSR-AMC as substrate by fluorescence based analysis. The procedure, abridged: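 N-terminal His-tagged LZ-MALT1 expressed in E. coli, purified by Ni-NTA then gel filtration. Fluorescence read at 360/465 nm. IC₅₀ came from concentration–response curves; mean of three independent experiments.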

The source made the active and inactive calls. The calls are words filed in the database; no cut-off is given here.

As to `COCCOc1nc(-c2ccc(Cl)c(Cl)c2)n(-c2ccc(NC(=O)CCl)cc2)n1`, the IC50 in experiment [1] was 5.84 µM.
Take `O=C(NCc1ccccc1Cl)c1sc(=S)n2c1[nH]c(=O)c1cc(Br)ccc12`: the GI50 in experiment [2] was 19 µM; in the experiment with OCI-Ly1, 30 µM; in the experiment on TMD8, 15 µM. Also, it took 2.3 µM to reach half-maximal inhibition in experiment [3] (IC50).
`COC(=O)c1ccc2c(=O)[nH]c3c(C(=O)Nc4cc(OC)ccc4OC)sc(=S)n3c2c1`: the GI50 is 6.7 µM in experiment [2], 13.4 µM in the experiment on OCI-Ly1 and 7 µM in the experiment with TMD8. Further, the concentration for half-maximal inhibition (IC50) in experiment [3] is 5.3 µM.
For `O=C(Nc1cccc(F)c1)c1sc(=S)n2c1[nH]c(=O)c1ccc(Cl)cc12` the same measures were 16.8 µM, 12.4 µM, 16.8 µM and 5.53 µM.
With `Cc1ccc(NC(=O)Nc2ccc3nc(N4CCN(C)CC4)cc(C)c3c2)cc1Cl`, the GI50 is 5.56 µM in experiment [2], 11.2 µM in the experiment with OCI-Ly1 and 5.56 µM with TMD8. The same compound returned an IC50 in experiment [3] of 16.6 µM.
As for `COc1cc2c(=O)[nH]c3c(C(=O)Nc4cc(Cl)cc(Cl)c4)sc(=S)n3c2cc1OC`, the GI50 was 2.2 µM in experiment [2], 14.2 µM in the experiment with OCI-Ly1 and 6.3 µM in the experiment on TMD8. The same compound had an IC50 in experiment [3] of 14 µM.
The matching figures for `CCc1ccccc1NC(=O)c1sc(=S)n2c1[nH]c(=O)c1cc(C)ccc12`: 31.3 µM, 31.3 µM, 31.3 µM and 18.5 µM.
The matching figures for `COC(=O)c1ccc2c(=O)[nH]c3c(C(=O)Nc4ccc(-c5ccccc5)cc4)sc(=S)n3c2c1`: 16 µM, 34 µM, 23 µM and 6.4 µM.
For `COc1ccc(OC)c(NC(=O)c2sc(=S)n(-c3ccc(Cl)cc3)c2NC(=O)CCl)c1` the same measures were 1.5 µM, 13 µM, 1 µM and 7 µM.
As for `Cc1ccc(NC(=O)c2sc(=S)n3c2[nH]c(=O)c2cc(Br)ccc23)c(C)c1`, the GI50 in experiment [2] is 17 µM; in the experiment on OCI-Ly1, 26 µM; in the experiment on TMD8, 10 µM. Moreover, in experiment [3], the half-inhibitory concentration (IC50) is 6.4 µM.
The matching figures for `O=C(Nc1cccc(F)c1)c1sc(=S)n2c1[nH]c(=O)c1cc(Br)ccc12`: 17.1 µM, 17.1 µM, 17.1 µM and 16.1 µM.
In experiment [4], `CO[C@@H](C)c1c(NC(=O)Nc2cnc(C(=O)N3CCCC3)c(Cl)c2)cnc2cc(Cl)nn12` displayed a 50% inhibitory concentration (IC50) of 0.005 µM.
Turning to `Cc1ccc(NC(=O)c2sc(=S)n3c2[nH]c(=O)c2cc(C)ccc23)c(C)c1`, the concentration for 50% growth inhibition (GI50) is 20.4 µM in experiment [2] and 15.6 µM in the experiment with TMD8. In addition, the outcome in the experiment with OCI-Ly1 was inactive. This compound showed an IC50 in experiment [3] of 7.16 µM.
Regarding `COc1ccc(OC)c(NC(=O)c2sc(=S)n3c2[nH]c(=O)c2ccc(Cl)cc23)c1`, the values for the GI50 (in experiment [2]; with OCI-Ly1; in the experiment with TMD8) were 8.2 µM, 20.7 µM and 8.4 µM, respectively. In experiment [3], this compound yielded an IC50 of 5.2 µM.
As for `COc1ccccc1CNC(=O)c1sc(=S)n2c1[nH]c(=O)c1cc(Cl)ccc12`, the GI50 (in experiment [2]; with TMD8) was 40 µM in each case. Also, the outcome in the experiment with OCI-Ly1 was inactive. The concentration for half-maximal inhibition (IC50) in experiment [3] came out at 6 µM.
`Cc1ccc2c(c1)c(=O)[nH]c1c(C(=O)Nc3cc(Cl)ccc3C)sc(=S)n12`: the GI50 in experiment [2] stood at 14 µM; with OCI-Ly1 it was 23 µM; in the experiment on TMD8 it was 8 µM. Further, the IC50 in experiment [3] worked out at 3.4 µM.
For `COC(=O)c1ccc2c(=O)[nH]c3c(C(=O)Nc4ccccc4C)sc(=S)n3c2c1` the same measures were 13.1 µM, 15 µM, 15 µM and 14.5 µM.
On to `COc1ccc(OC)c(NC(=O)c2sc(=S)n(-c3cccc(C(F)(F)F)c3)c2NC(=O)CCl)c1`, for which the GI50 in experiment [2] turned out to be 2.2 µM; with OCI-Ly1, 13.3 µM; in the experiment on TMD8, 1.3 µM. Moreover, inhibition in experiment [3] was half-maximal at 3.2 µM (IC50).
The matching figures for `O=C(O)c1cccc(NC(=O)c2sc(=S)n3c2[nH]c(=O)c2cc(Br)ccc23)c1`: 12.4 µM, 23.7 µM, 23.7 µM and 14.9 µM.
For `COc1ccc(OC)c(NC(=O)c2sc(=S)n(-c3cccc(Br)c3)c2NC(=O)CCl)c1`, the 50% growth inhibitory concentration (GI50) in experiment [2] was found to be 1.8 µM; in the experiment with OCI-Ly1, 12.7 µM; with TMD8, 1.2 µM. In addition, the IC50 in experiment [3] turned out to be 4.6 µM.
In experiment [5], `CC(C)[C@H](NC(=O)c1ccc(Br)cc1)C(=O)N1CCC[C@H]1C(=O)N[C@@H](CCCNC(=N)N)C(=O)CF` had an IC50 of 0.01 µM.
On to `COc1cccc(CNC(=O)c2sc(=S)n3c2[nH]c(=O)c2cc(Br)ccc23)c1`, for which the GI50 (in experiment [2]; in the experiment with OCI-Ly1; with TMD8) was 16.1 µM in each case. In experiment [3], this compound returned a half-maximal inhibitory concentration (IC50) of 12.8 µM.
